Tested on in one experiment: not listed separately
In words: Binding affinity against recombinant Plasmodium falciparum D10 M18AAP. In outline: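 Recombinant His6-tagged PfM18AAP was expressed in baculovirus-infected Sf9 cells and purified on Ni-NTA-agarose. Enzyme (60 nM) was preincubated 30 min in 50 mM Tris-HCl, pH 7.5, then added to the fluorogenic substrate H-Asp-NHMec. Initial hydrolysis rates were read by fluorescence (ex 370 nm, em 460 nm) with inhibitor present.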
As to `N[C@@H](CCC(=O)O)P(=O)(O)O`, the Ki (as a rule, a measure of affinity in units of concentration, obtained from inhibition or displacement) stood at 0.34 µM.

Take `NC(CCC(=O)O)P(=O)(O)c1ccccc1` (centres undefined): the Ki is more than 2000 µM.

With `CC(CP(=O)(O)C(N)CCC(=O)O)C(=O)O` (centres undefined), the Ki amounted to 42.7 µM. Consider `NC(CCCC(=O)O)P(=O)(O)O` (centres undefined), for which the Ki was determined as 105 µM. Same read-out and setting: to `NC(CC(=O)O)P(=O)(O)O` (centres undefined) belongs 27 µM; to `NC(CCP(=O)(O)O)P(=O)(O)O` (centres undefined), 4.4 µM; to `CC(CP(=O)(O)C(N)CC(=O)O)C(=O)O` (centres undefined), 183 µM. For `CP(=O)(O)C(N)CC(=O)O` (centres undefined), the Ki amounted to 395 µM.

In a further experiment the test system is Plasmodium falciparum. In words: Binding affinity against recombinant Plasmodium falciparum D10 M18AAP at 1.83 mM. An outline of the steps: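 Phosphonic/phosphinic amino-acid analogues and phosphinate dipeptides tested on rPfM18AAP in the fluorogenic assay: initial rate of H-Asp-NHMec hydrolysis (ex 370/em 460 nm) at pH 7.5, enzyme preincubated 30 min in 50 mM Tris-HCl; inhibited rates compared with an enzyme-plus-substrate control.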
Consider `NC(CCC(=O)O)P(=O)(O)c1ccccc1` (centres undefined), for which the Activity amounted to 20%.

The values above are taken from ChEMBL document CHEMBL1156507, “The M18 aspartyl aminopeptidase of the human malaria parasite Plasmodium falciparum” (J Biol Chem, 2007).
